The source of these data is ChEMBL document CHEMBL1127081, “Synthesis of 2,4-disubstituted thiazoles and selenazoles as potential antifilarial and antitumor agents. 2. 2-Arylamido and 2-alkylamido derivatives of 2-amino-4-(isothiocyanatomethyl)thiazole and 2-amino-4-(isothiocyanatomethyl)selenazole” (J Med Chem, 1993).

One may read the IC50 as the concentration at which inhibition is half-maximal. Read a low IC50 as greater potency.

Molecules are shown by their SMILES. The source made the active and inactive calls. The rule behind the calls is not given here.

Assay [1] has as its system Acanthocheilonema viteae. The assay can be described thus: Antifilarial activity against adult worm of A. viteae in jirds at 100 mg/kg x 5 days administered subcutaneously; No activity. The class given is functional, organism-based. Details: dose 100 mg/kg.
For assay [2], the system named is Brugia pahangi. The assay can be described thus: Compound tested for anti-filarial activity against adult worm of Brugia pahangi in jirds at 100 mg/kg x 5 days administered subcutaneously; No activity. The class given is functional, organism-based. Also on record: dose 100 mg/kg.
Assay [3] concerns L1210. The assay can be described thus: Compound was tested in vitro for antiproliferative activity against L1210 leukemic cells. The note with it: Mus musculus. The class given is functional, cell-based. Put shortly:
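Mouse L1210 leukemia cells grown in static suspension culture at 38 °C in Fischer's medium. Cells were exposed continuously to a range of concentrations for 3 days. Growth rate = control doubling time / treated doubling time, as % of control; the final rate was used if growth slowed. IC50 = concentration reducing growth rate to 50% of control.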

For assay [4], the system named is L1210. The assay can be described thus: Screen growth rate of L1210 leukemic cells in the presence of compound at 100 uM expressed as percent of control. It counts as functional, Mus musculus. A digest of the protocol: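 L1210 cells grown in static suspension at 38 °C in Fischer's medium with continuous 100 μM compound for 3 days. Growth rate = ratio of control to treated population doubling time, expressed as % of control; if growth slowed, the final rate over the 3-day period was used.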

The subject of assay [5] is L1210. The assay can be described thus: Compound was tested in vitro for antiproliferative activity against L1210 leukemic cells; No significant inhibition. It counts as functional, cell-based, Mus musculus.
Assay [6] concerns the target GMP synthase [glutamine-hydrolyzing] (Mus musculus, UniProt Q3THK7). The assay can be described thus: In vitro inhibitory activity against partially purified GMP synthetase in L1210 cells.

Sequence of GMP synthase [glutamine-hydrolyzing] (Q3THK7 whole entry): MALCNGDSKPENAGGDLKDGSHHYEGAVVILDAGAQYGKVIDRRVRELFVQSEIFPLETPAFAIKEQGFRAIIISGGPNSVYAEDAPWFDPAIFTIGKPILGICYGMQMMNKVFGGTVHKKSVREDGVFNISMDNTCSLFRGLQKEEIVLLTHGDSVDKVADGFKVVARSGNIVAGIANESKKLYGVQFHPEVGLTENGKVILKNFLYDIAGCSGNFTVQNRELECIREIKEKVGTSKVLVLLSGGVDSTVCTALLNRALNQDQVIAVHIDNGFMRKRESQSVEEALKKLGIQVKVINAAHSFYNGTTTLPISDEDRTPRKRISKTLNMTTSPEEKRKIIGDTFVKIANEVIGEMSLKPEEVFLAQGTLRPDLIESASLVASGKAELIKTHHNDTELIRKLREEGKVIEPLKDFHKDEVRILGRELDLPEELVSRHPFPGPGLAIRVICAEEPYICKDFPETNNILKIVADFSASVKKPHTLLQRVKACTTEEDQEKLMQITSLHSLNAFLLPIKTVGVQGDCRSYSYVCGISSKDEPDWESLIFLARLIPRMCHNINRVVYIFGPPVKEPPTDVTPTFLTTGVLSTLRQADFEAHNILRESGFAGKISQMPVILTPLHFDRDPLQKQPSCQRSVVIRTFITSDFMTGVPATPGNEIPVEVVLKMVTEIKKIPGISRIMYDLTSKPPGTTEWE

As for `CC(=O)Nc1nc(CCl)c[se]1`, the result in assay [1] and in assay [2] was inactive. This compound also registered an IC50 in assay [3] of over 100 µM. For the same compound, the GR in assay [4] was determined as 65%.
`O=C(Nc1nc(CCl)c[se]1)c1ccccc1`: the outcome in assay [1] and in assay [2] was inactive. For the same compound, the half-maximal inhibitory concentration (IC50) entry in assay [5] is on record as “Not Active”. Moreover, in assay [4], the GR was determined as 101%.
As for `COC(=O)Nc1nc(CN=C=S)cs1`, the result in assay [1] and in assay [2] was inactive.
With `Nc1nc(CN=C=S)c[se]1`, the outcome in assay [1] and in assay [2] was inactive. The compound further came in with an IC50 in assay [3] of 21 µM. In addition, the GR in assay [4] is reported as 0%.
`O=C(Nc1nc(CN=C=S)cs1)C(F)(F)F`: the result in assay [1] and in assay [2] was inactive. In assay [4], the GR was 20%.
Regarding `CC(C)C(=O)Nc1nc(CN=C=S)cs1`, the result in assay [1] and in assay [2] was inactive. This compound returned an IC50 in assay [3] of 8.2 µM. Besides, the GR in assay [4] turned out to be 0%.
On to `O=C(Nc1nc(CN=C=S)cs1)c1ccc(Cl)cc1`, for which the outcome in assay [1] and in assay [2] was inactive. Half-maximal inhibition in assay [3] (IC50) required 0.22 µM. Moreover, the GR in assay [4] stood at 0%.
`O=C(Nc1nc(CN=C=S)cs1)c1ccc(F)cc1`: the result in assay [1] and in assay [2] was inactive. Besides, in assay [3], the IC50 amounted to 1.1 µM. For the same compound, the GR in assay [4] was found to be 0%.
For `O=C(Nc1nc(CN=C=S)cs1)c1ccc(Cl)c(Cl)c1`, the outcome in assay [1] and in assay [2] was inactive. The compound further yielded a concentration for half-maximal inhibition (IC50) in assay [3] of 0.82 µM. Besides, in assay [4], the GR is recorded as 0%.
Turning to `Nc1nc(CN=C=S)cs1`, the outcome in assay [1] and in assay [2] was inactive. The compound also showed an IC50 in assay [3] of 26 µM. Moreover, in assay [4], the GR was determined as 0%.
Turning to `CC(C)(C)c1ccc(C(=O)Nc2nc(CN=C=S)cs2)cc1`, the outcome in assay [1] and in assay [2] was inactive. The same compound displayed an IC50 in assay [3] of over 100 µM. Further, the GR in assay [4] is 72%.
Take `O=C(Nc1nc(CCl)cs1)c1ccccc1`: the result in assay [1] and in assay [2] was inactive. In addition, the half-maximal inhibitory concentration (IC50) result in assay [5] is “Not Active”. Also, the GR in assay [4] is listed as 100%.
For `CC(C)(C)C(=O)Nc1nc(CN=C=S)cs1`, the outcome in assay [1] and in assay [2] was inactive. Inhibition in assay [3] was half-maximal at 4.3 µM (IC50). Further, in assay [4], the GR came out at 28%.
Consider `O=C(Nc1nc(CN=C=S)cs1)c1ccc(C(F)(F)F)cc1`, for which the outcome in assay [1] and in assay [2] was inactive. Besides, the IC50 in assay [3] was 0.5 µM. In addition, the GR in assay [4] stood at 0%.
As to `CC(C)C(=O)Nc1nc(CN=C=S)c[se]1`, the result in assay [1] and in assay [2] was inactive. Also, inhibition in assay [3] was half-maximal at 28 µM (IC50). Also, the GR in assay [4] is 0%.
With `CC(=O)Nc1nc(CN=C=S)c[se]1`, the result in assay [1] and in assay [2] was inactive. Further, in assay [3], the IC50 was 30 µM. Also, in assay [4], the GR came out at 14%.
Consider `CCC(=O)Nc1nc(CN=C=S)c[se]1`, for which the outcome in assay [1] and in assay [2] was inactive. The same compound displayed an IC50 in assay [3] of 3.5 µM. In assay [4], the GR was 0%.
As for `CCC(=O)Nc1nc(CN=C=S)cs1`, the outcome in assay [1] and in assay [2] was inactive. Also, in assay [3], the midpoint of inhibition, the IC50, lay at 6.8 µM. Moreover, in assay [4], the GR was determined as 0%.
As to `CC(=O)Nc1nc(CN=C=S)cs1`, the result in assay [1] and in assay [2] was inactive. For the same compound, the IC50 in assay [3] was 5.2 µM. In assay [4], the GR was 1%.
Take `CC(C)(C)C(=O)Nc1nc(CN=C=S)c[se]1`: the outcome in assay [1] and in assay [2] was inactive. The compound further gave a 50% inhibitory concentration (IC50) in assay [3] of 18 µM. In addition, in assay [4], the GR came to 0%.
Consider `CC(=O)Nc1nc(CCl)cs1`, for which the outcome in assay [1] and in assay [2] was inactive. In assay [3], this compound registered a half-inhibitory concentration (IC50) of over 100 µM. Also, in assay [4], the GR is on record as 75%.
On to `O=C(Nc1nc(CN=C=S)cs1)c1ccccc1`, for which the outcome in assay [1] and in assay [2] was inactive. Besides, the IC50 in assay [6] was determined as 0.35 µM; in assay [3], 0.2 µM. In assay [4], the GR is given as 0%.
On to `Cc1ccc(C(=O)Nc2nc(CN=C=S)cs2)cc1`, for which the outcome in assay [1] and in assay [2] was inactive. Further, the midpoint of inhibition in assay [3], the IC50, lay at 0.48 µM. In addition, in assay [4], the GR is on record as 25%.
Regarding `COc1ccc(C(=O)Nc2nc(CN=C=S)cs2)cc1`, the result in assay [1] and in assay [2] was inactive. In addition, in assay [3], 0.44 µM corresponded to half-maximal inhibition (IC50). In assay [4], the GR is given as 0%.
As to `O=C(Nc1nc(CN=C=S)c[se]1)c1ccccc1`, the outcome in assay [1] and in assay [2] was inactive. Moreover, the IC50 in assay [3] was determined as 0.9 µM. In assay [4], the GR is listed as 13%.
